ChEMBL document CHEMBL1148397, “Synthesis and biological evaluation of 2,3,5-substituted [1,2,4]thiadiazoles as allosteric modulators of adenosine receptors” (J Med Chem, 2004)
pEC50: −log10 of the molar value.

Key:
[1] = target: T1, Adenosine receptor A1 (Homo sapiens) (UniProt P30542); assay: Dissociation constant for [3H]DPCPX binding to human adenosine A1 receptor plus or minus compound (10 uM); t1/2 = 6.61 min
T1 sequence (whole entry): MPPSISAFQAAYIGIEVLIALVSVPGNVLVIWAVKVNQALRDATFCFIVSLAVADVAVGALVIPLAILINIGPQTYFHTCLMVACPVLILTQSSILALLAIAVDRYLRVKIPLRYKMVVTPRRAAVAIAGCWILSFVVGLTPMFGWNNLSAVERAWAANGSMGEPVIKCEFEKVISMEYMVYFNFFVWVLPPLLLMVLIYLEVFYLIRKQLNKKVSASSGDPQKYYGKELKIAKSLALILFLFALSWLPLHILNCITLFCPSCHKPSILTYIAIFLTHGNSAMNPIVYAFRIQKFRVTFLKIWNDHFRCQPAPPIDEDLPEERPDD

[2] = target: T1, Adenosine receptor A1 (Homo sapiens); assay: Percent remaining of radioligand [3H]CCPA binding to human adenosine A1 receptor at 10 uM
Outline: (§1)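 Radioligand displacement: CHO human A1 receptor membranes (40 μg protein, 2 IU/mL adenosine deaminase) with ~1.0 nM [3H]CCPA plus fixed or increasing compound, 60 min at 25 °C in Tris-HCl. Nonspecific binding defined with 10 μM DPCPX. Ice-cold dilution, GF/B filtration, scintillation counting. Results as % specific binding, control 100%. Means of 2–3 experiments in duplicate.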

[3] = target: T1, Adenosine receptor A1 (Homo sapiens); assay: Percent remaining of radioligand [3H]DPCPX binding to human adenosine A1 receptor at 1 uM
Outline: (§2)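 CHO human A1 receptor membranes (40 μg protein, 2 IU/mL adenosine deaminase) incubated 60 min at 25 °C in Tris-HCl with ~1.6 nM [3H]DPCPX and a fixed compound concentration. Nonspecific binding defined with 10 μM CPA. Filtration on GF/B, scintillation counting. Reported as % specific binding remaining (control 100%, nonspecific 0%). Means of 2–3 experiments in duplicate.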

[4] = target: T1, Adenosine receptor A1 (Homo sapiens); assay: Percent remaining of radioligand [3H]DPCPX binding to human adenosine A1 receptor at 10 uM; outline: as §2
[5] = target: T1, Adenosine receptor A1 (Homo sapiens); assay: Association constant for [3H]DPCPX binding to human adenosine A1 receptor plus or minus compound (10 uM); appt1/2 = 3.85 min
Outline: (§3)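 Membranes from CHO cells expressing recombinant human A1 receptor (40 μg protein) preincubated 30 min at 25 °C with compound. Association started by adding [3H]DPCPX (0.34–0.36 nM), stopped at time points by rapid dilution, then filtered on GF/B and washed with ice-cold buffer. Membranes carry 2 IU/mL adenosine deaminase.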

[6] = target: T1, Adenosine receptor A1 (Homo sapiens); assay: Dissociation constant for [3H]-CCPA binding to human adenosine A1 receptor plus or minus compound (10 uM); t1/2 = 5.37 min
Adenosine receptor A1 [7] = target: T2, Adenosine receptor A1 (Homo sapiens, UniProt P30542); assay: Effective concentration for displacement of [3H]-CCPA from human adenosine A1 receptor after 60 min; outline: as §1
T2 sequence (P30542 whole entry): T1 sequence (whole entry)

Adenosine receptor A1 [8] = target: T2, Adenosine receptor A1; assay: Effective concentration for displacement of [3H]CCPA from human A1 adenosine receptor after 60 min; outline: as §1
[9] = target: T1, Adenosine receptor A1 (Homo sapiens); assay: Dissociation constant for [3H]CCPA binding to human adenosine A1 receptor plus or minus compound (7 uM); t1/2 = 6.48 min.
[10] = target: T1, Adenosine receptor A1 (Homo sapiens); assay: Dissociation constant for [3H]DPCPX binding to human adenosine A1 receptor plus or minus compound (7 uM); t1/2 = 5.27 min.
[11] = target: T1, Adenosine receptor A1 (Homo sapiens); assay: Association constant for [3H]DPCPX binding to human Adenosine A1 receptor plus or minus compound (7 uM); appt1/2 = 1.77 min.; outline: as §3

## C/N=c1\nc(-c2ccccc2)n(-c2ccccc2)s1
[1]
  k off: 0.00184 s⁻¹
[2]
  Remaining: 10%
[3]
  Remaining: 104%
[4]
  Remaining: 149%
[5]
  kon: 3.5e+06 M⁻¹ s⁻¹
[6]
  k off: 0.00217 s⁻¹
Adenosine receptor A1 [7]
  pEC50: 5.55

## C/N=c1\nc(-c2ccc(OC)cc2)n(-c2ccccc2)s1
[2]
  Remaining: 35%
[3]
  Remaining: 100%
[4]
  Remaining: 114%

## C/N=c1\nc(-c2ccccc2)n(-c2ccc(C)cc2)s1
[2]
  Remaining: 31%
[3]
  Remaining: 99%
[4]
  Remaining: 123%

## CC/N=c1\nc(-c2ccc(Cl)cc2)n(-c2ccc(Cl)cc2)s1
[2]
  Remaining: 24%
[3]
  Remaining: 95%
[4]
  Remaining: 84%

## C/N=c1\nc(-c2ccccc2)n(-c2cccc(C)c2)s1
[2]
  Remaining: 5%
[3]
  Remaining: 99%
[4]
  Remaining: 109%
Adenosine receptor A1 [8]
  pEC50: 6.19

## C/N=c1\nc(-c2ccc(C)cc2)n(-c2ccc(C)cc2)s1
[2]
  Remaining: 20%
[3]
  Remaining: 104%
[4]
  Remaining: 97%

## C/N=c1\nc(-c2ccccc2)n(-c2ccc(OC)cc2)s1
[9]
  k off: 0.00184 s⁻¹
[10]
  k off: 0.00217 s⁻¹
[2]
  Remaining: 24%
[3]
  Remaining: 103%
[4]
  Remaining: 132%
[11]
  kon: 1.98e+07 M⁻¹ s⁻¹
Adenosine receptor A1 [7]
  pEC50: 5.62

## CC/N=c1\nc(-c2ccccc2)n(-c2ccc(Cl)c(Cl)c2)s1
[2]
  Remaining: 35%
[3]
  Remaining: 100%
[4]
  Remaining: 90%

## C/N=c1\nc(-c2ccccc2)n(-c2ccc(Cl)cc2)s1
[2]
  Remaining: 33%
[3]
  Remaining: 94%
[4]
  Remaining: 126%

## C/N=c1\nc(-c2ccc(Cl)cc2)n(-c2ccc(Cl)cc2)s1
[2]
  Remaining: 20%
[3]
  Remaining: 93%
[4]
  Remaining: 119%

## CC/N=c1\nc(-c2ccccc2)n(-c2ccc(Cl)cc2)s1
[2]
  Remaining: 30%
[3]
  Remaining: 104%
[4]
  Remaining: 109%

## C/N=c1\nc(-c2ccc(Cl)cc2)n(-c2ccccc2)s1
[2]
  Remaining: 15%
[3]
  Remaining: 106%
[4]
  Remaining: 119%

## C/N=c1\nc(-c2ccccc2)n(-c2cccc(Cl)c2)s1
[2]
  Remaining: 35%
[3]
  Remaining: 96%
[4]
  Remaining: 108%

## CC/N=c1\nc(-c2ccc(C)cc2)n(-c2ccc(C)cc2)s1
[2]
  Remaining: 32%
[3]
  Remaining: 100%
[4]
  Remaining: 61%
Adenosine receptor A1 [7]
  pEC50: 5.80

## C/N=c1\nc(-c2ccccc2)n(-c2ccc(Cl)c(Cl)c2)s1
[2]
  Remaining: 33%
[3]
  Remaining: 94%
[4]
  Remaining: 111%

## C/N=c1\nc(-c2cccc(Cl)c2)n(-c2cccc(Cl)c2)s1
[2]
  Remaining: 36%
[3]
  Remaining: 96%
[4]
  Remaining: 93%

## CC/N=c1\nc(-c2ccccc2)n(-c2ccccc2)s1
[2]
  Remaining: 6%
[3]
  Remaining: 103%
[4]
  Remaining: 114%

## CC/N=c1\nc(-c2ccccc2)n(-c2cccc(C)c2)s1
[2]
  Remaining: 6%
[3]
  Remaining: 98%
[4]
  Remaining: 75%

## CC/N=c1\nc(-c2ccccc2)n(-c2ccc(OC)cc2)s1
[2]
  Remaining: 24%
[3]
  Remaining: 103%
[4]
  Remaining: 120%

## CC/N=c1\nc(-c2ccccc2)n(-c2ccc(C)cc2)s1
[2]
  Remaining: 28%
[3]
  Remaining: 101%
[4]
  Remaining: 105%

## CC/N=c1\nc(-c2ccccc2)n(-c2cccc(Cl)c2)s1
[2]
  Remaining: 39%
[3]
  Remaining: 101%
[4]
  Remaining: 86%

## Cc1sc(N)c(C(=O)c2cccc(C(F)(F)F)c2)c1C
[2]
  Remaining: 225%
[3]
  Remaining: 87%
[4]
  Remaining: 68%
